Activity calls are given as the source filed them. No cut-off for these calls is given here.
Columns and labels:
Type in all cases: functional, organism-based
[1] = system: Vesicular stomatitis virus; experiment: Antiviral activity against VSV at 40 ug/ml
Human alphaherpesvirus 1 = experiment: Antiviral activity against HSV1 at 40 ug/ml
Penicillium = experiment: Antifungal ativity against Penicillium
How it was run: (§1)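 Disk diffusion on brain-heart agar plates inoculated with 0.1 ml of 8 h-old fungal cultures grown in CM medium (1% glucose, 0.5% yeast extract, 0.5% malt extract). 5-mm paper disks carrying 1 mg of sample were applied. Plates were held 2 h at 4° for diffusion, then incubated at 28°. Growth-inhibition halo (mm) was read at 18 h.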

Aspergillus niger = experiment: Antifungal ativity against Aspergillus niger CECT 2089; how it was run: as §1

SMILES | Activity [1] | Activity (Human alphaherpesvirus 1) | Growth-inhibition halo (Penicillium) | Activity (Aspergillus niger)
COc1cc(C[C@H]2[C@H](OC(C)=O)OC[C@@H]2[C@H](OC(C)=O)c2ccc(OC(C)=O)c(OC)c2)ccc1OC(C)=O | inactive | inactive | – | –
COc1cc([C@H]2OC[C@H]([C@H](OC(C)=O)c3ccc(OC(C)=O)c(OC)c3)[C@@H]2COC(C)=O)ccc1OC(C)=O | inactive | inactive | – | –
COc1cc(C[C@H]2[C@H](OC(C)=O)O[C@H](c3ccc(OC(C)=O)c(OC)c3)[C@H]2COC(C)=O)ccc1OC(C)=O | inactive | inactive | – | –
COc1cc(C[C@H]2COC(O)[C@@H]2Cc2ccc(O)c(OC)c2)ccc1O (some centres undefined) | inactive | inactive | inactive | inactive
COc1cc(C[C@H]2CO[C@H](c3ccc(O)c(OC)c3)[C@H]2CO)ccc1O | inactive | inactive | inactive | inactive
COc1cc([C@H]2OC[C@H]([C@@H](OC(C)=O)c3ccc(OC(C)=O)c(OC)c3)[C@@H]2COC(C)=O)ccc1OC(C)=O | inactive | inactive | – | –
COc1cc(C[C@H](COC(C)=O)Oc2ccc(C[C@@H]3[C@@H](Cc4ccc(OC(C)=O)c(OC)c4)CO[C@H]3OC(C)=O)cc2OC)ccc1OC(C)=O | inactive | inactive | – | –
COc1cc(C[C@H]2COC(=O)[C@@H]2Cc2ccc(O)c(OC)c2)ccc1O | inactive | inactive | inactive | inactive
COc1cc(C[C@H](CO)Oc2ccc(C[C@H]3C(=O)OC[C@@H]3Cc3ccc(O)c(OC)c3)cc2OC)ccc1O | – | – | inactive | inactive

Source: ChEMBL document CHEMBL1149071, “Lignans from the wood of Abies pinsapo” (J Nat Prod, 1994)
